Screens deposited in PubChem by several laboratories.
Pf gametocyte – kills late stage P. falciparum gametocytes; 150,000 compounds, 0.065% hits; AID 743093; inhibition, % at 10.9 µM; P. falciparum stage V gametocytes, ATP luminescence, 24 h;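 active = inhibition above the mean plus 3 SD of compounds within the control limits, set per campaign, cut at about 38% in these data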
Biofilm kill mix – mixture kills Candida albicans biofilm cells. C. albicans biofilm persisters + clotrimazole, fluorescence viability; primary screen in compound mixtures of four per well. inhibition, % at 7.6 µM. 120,000 compounds, 0.02% hits;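 active = inhibition above 30.3% in the primary screen of four-compound pools, then above 30% when the compound was retested; inconclusive = passed the primary limit but could not be retested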;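 also: compounds exposed to preformed 24 h biofilms for 48 h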
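Assay system: C. albicans biofilms / Medium: RPMI/MOPS medium, pH 7.0 / Schedule: biofilm formation 24 h, compound exposure 48 h, 37 °C / Measured by: Alamar Blue fluorescence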
ROMK primary – modulators of human ROMK potassium channel; P48048; Tet-inducible ROMK, thallium flux fluorescence; actives lie on both sides; B-score at 10 µM; 130,000 compounds, 2% hits;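 active = signal ratio slope over the read window, or its plate-corrected B-score, at least 3 SD from the plate mean, either direction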;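 also: B-score of the F/F0 ratio slope over 7 to 12 s after thallium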
Target sequence (P48048 whole entry, looked up): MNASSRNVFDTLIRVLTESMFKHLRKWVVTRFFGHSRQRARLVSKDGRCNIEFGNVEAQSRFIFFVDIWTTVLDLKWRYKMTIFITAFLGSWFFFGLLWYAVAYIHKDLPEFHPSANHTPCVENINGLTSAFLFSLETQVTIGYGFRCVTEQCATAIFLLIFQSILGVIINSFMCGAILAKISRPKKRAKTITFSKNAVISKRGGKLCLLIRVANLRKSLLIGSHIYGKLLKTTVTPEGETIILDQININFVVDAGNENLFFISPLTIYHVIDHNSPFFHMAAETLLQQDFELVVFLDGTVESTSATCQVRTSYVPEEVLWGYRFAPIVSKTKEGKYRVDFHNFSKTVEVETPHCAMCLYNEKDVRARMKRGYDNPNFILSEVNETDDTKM
ROMK hit retest – confirmation of human ROMK potassium channel modulators | ROMK thallium flux, fluorescence ratio; active compounds read low | 3,000 compounds, 54% hits | shares compounds with ROMK primary | normalized thallium flux (F/F0 slope) at 10 µM;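 active = Flux at 10 µM at least 3 SD below or above vehicle control mean in one or both replicates; inconclusive = no clear call, values can overlap the other calls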
Numbers stand for hits; n = inactive; u = inconclusive; x = not tested or not shown. Shown is part of a subset that was picked to be rich in hits.

SMILES	Pf gametocyte	Biofilm kill mix	ROMK primary	ROMK hit retest
CCCn1c2c(c(O)c(C(=O)NCCCN(CC)CC)c1=O)CCCC2	x	n	x	x
CCOC(=O)c1c(-c2ccccc2)csc1NC(=O)C1CCCO1 (stereo not drawn)	x	x	n	x
COc1ccc(-n2c(-c3ccc(Cl)cc3)c[n+]3c2CCc2ccccc2-3)cc1	n	n	n	x
Cc1ccc(NC2=NCC(=O)N2C2CCCC2)cc1	n	n	n	x
O=[n+]1c2c(n([O-])c3cc(F)c(N4CCCC4)cc31)CCCC2	n	x	-6.3	0.043
COc1ccc(/C=C(\C#N)c2n[nH]c(Cn3cncn3)n2)cc1	n	n	n	x
Cc1c(NC(=O)CSc2ccccc2F)c(=O)n(-c2ccccc2)n1C	n	n	-2.2	n
c1ccc(-c2[nH]ncc2CN2CCN(Cc3ccc4c(c3)OCO4)CC2)cc1	n	n	x	x
O=C(COC(=O)c1ccc2c(c1)C(=O)N(Cc1ccncc1)C2=O)Nc1cccc2ccccc12	n	n	n	x
Cc1ccc(NC(=O)CSCc2ccc(F)cc2)cc1	n	n	n	x
CCOc1cc(C2C(C#N)=C(N)OC(C)=C2C(C)=O)cc(Br)c1O (stereo not drawn)	x	x	n	x
COc1cc(CNCCCN2CCOCC2)cc(Br)c1OCc1ccc(Cl)cc1	n	n	-3.8	u
COc1ccc(C=O)cc1COc1c(F)c(F)cc(F)c1F	x	x	3.9	n
CCOc1ccc2oc(-c3ccccc3)c(C(=O)N3CCN(C)CC3)c2c1	n	x	x	u
Cc1ccc(-n2cc(CN3CCC(CO)(Cc4cccc(C(F)(F)F)c4)CC3)cn2)cc1	x	n	n	x
CCOc1ccccc1NC(=O)NC1(C(=O)N2CCOCC2)CCCCC1	n	x	x	x
CC(C)N=C(NS(=O)(=O)c1ccccc1)C(Cl)(Cl)Cl	x	n	x	x
CCN1CCc2c(C#N)c(N3CCCCC3)nc(NCc3ccccc3)c2C1	n	x	-2.6	0.066
CC(C)OCCCNC(=O)c1ccc(NS(C)(=O)=O)cc1	x	x	x	n
C=CCn1c(N)c(C(=O)NCC2CCCO2)c2nc3ccccc3nc21 (stereo not drawn)	x	x	x	0.066
Cn1c(=O)c(=O)n(C)c2cc([N+](=O)[O-])c(N3CCOCC3)cc21	n	x	x	x
COc1cc(C(=S)N2CCOCC2)cc(OC)c1OC(=O)c1cccc(C)c1	n	x	x	x
COc1ccc(Cc2nc3ccccc3c(=O)n2N)cc1OC	n	x	x	x
Cc1cccc(-c2nc(CS(=O)CC(=O)NCCCSC3CCCCC3)c(C)o2)c1 (stereo not drawn)	n	x	-4	0.059
CCOC(=O)C1CCN(C(=O)COc2cc(C)c(Br)cc2C)CC1	x	x	-4.9	0.058
SMILES	Pf gametocyte	Biofilm kill mix	ROMK primary	ROMK hit retest
CCOC(=O)c1c(C)n(C)c2ccc(O)c(CN(CC)CC)c12	n	x	n	x
CCNC(=O)CC1C(=O)N(C)C(=S)N1NC(=O)c1ccc(Cl)cc1 (stereo not drawn)	x	x	x	n
COC(=O)CN1C(C)=Nc2ccc(C)cc2C1c1ccccc1 (stereo not drawn)	n	n	n	x
O=C(O)COc1ccc(Br)cc1CP(=O)(c1ccccc1)c1ccccc1	n	n	n	x
COC(=O)C(C)SC1=N/C(=C/c2ccc(-n3cncn3)cc2)C(=O)N1 (stereo not drawn)	n	n	x	x
CC1=C(C#N)c2nc(N)c(C#N)c(C)c2/C1=C\c1ccc(C)cc1	x	x	x	0.043
N#C/C(=C\c1ccc(N2CCOCC2)o1)C(=O)NCC1CCCO1 (stereo not drawn)	n	n	-4.2	0.038
COc1cccc2cc(/C(=N/O)c3ccccc3)oc12	n	n	n	x
Cc1nnnn1/C(=C\c1ccccc1)C(=O)OCC(=O)NC(C)(C)C	n	n	-8.2	0.043
O=C(CNC(=O)c1cccc(F)c1)OCC(=O)N1CCCCC1	n	n	x	x
N#C/C(=C\c1ccc(N2CCOCC2)o1)C(=O)NC1CCCCC1	n	n	x	0.035
COc1cc2ncnc(NCc3ccccc3C)c2cc1OC	x	x	x	u
COc1cc(C)c(Cl)cc1S(=O)(=O)NC1CC(C)(C)NC(C)(C)C1	x	n	-6.4	0.052
Fc1ccccc1C1CC(c2ccco2)=Nc2ccccc2S1 (stereo not drawn)	n	n	x	x
CC(C)CSc1nc2c(=O)[nH][nH]c(=O)c2n1Cc1ccccc1	n	n	n	x
N=C1/C(=C\c2ccc(-c3cc(Cl)cc(Cl)c3)o2)C(=O)N=C2SC=C(c3ccccc3)N12	n	n	x	x
COc1cc(CC(=O)OCC(=O)Nc2sccc2C(N)=O)cc(OC)c1OC	n	n	n	0.062
Cc1cccc(OCCCN2CCCCCC2)c1	x	x	3.2	n
O=[N+]([O-])c1cc(C(F)(F)F)ccc1NC1CCN(Cc2ccccc2)CC1	n	n	n	x
C=CCn1c(SCC(=O)N(CCO)CCO)nc2sc3c(c2c1=O)CCC3	n	x	x	x
C=CCn1c(SCC(=O)Nc2cccc3ccccc23)nnc1-c1cnccn1	n	x	x	x
O=C(NCCO)C1CCN(S(=O)(=O)c2ccc(F)cc2)CC1	x	x	-6.9	n
O=C(c1cccs1)c1no[n+]([O-])c1C(=O)c1cccs1	x	x	x	0.028
O=C(NC1CCCc2ccccc21)c1cccc(S(=O)(=O)N2CCOCC2)c1 (stereo not drawn)	n	n	n	x
Cc1sc(NC(=O)c2ccccc2)c(C(c2ccc(Cl)cc2)N2CCN(CCO)CC2)c1C (stereo not drawn)	n	n	-2.41	n
SMILES	Pf gametocyte	Biofilm kill mix	ROMK primary	ROMK hit retest
Cc1cccc2cc(CN(CC3CCCO3)C(c3nnnn3Cc3ccco3)C(C)C)c(=O)[nH]c12 (stereo not drawn)	n	x	-3	n
COc1ccccc1C1CCN(c2cc(O)ccc2[N+](=O)[O-])CC1	n	n	x	n
C=CCn1c(SCC(=O)Nc2cc3oc4ccccc4c3cc2OC)nnc1-c1cnccn1	n	x	x	0.065
O=C(Cc1ccccc1)NCC(=O)OCc1ccc([N+](=O)[O-])cc1	x	n	n	x
CN(C)c1cc[n+](CC(=O)c2ccc(-c3ccccc3)cc2)cc1	n	n	n	x
Cc1ccccc1CSCC(=O)Nc1ccccc1Br	n	x	x	x
Fc1ccccc1CNCCC(Cc1ccccc1)c1ccc2c(c1)OCO2 (stereo not drawn)	n	n	n	x
O=S(=O)(Nc1nc2ccccc2nc1Nc1ccc2c(c1)OCCO2)c1cccs1	n	x	x	u
CCC(O)(CC)C(=O)N/N=C/c1cc(Br)cc(Br)c1O	n	n	x	x
O=C(CSc1nc2[nH]ncc2c(=O)[nH]1)NCc1ccc(F)cc1	n	n	n	x
CC(C)(C)C(=O)c1cnc(Nc2ccccc2Cl)s1	x	x	5.4	n
CC(C)OC(=O)CSc1nnc(CNc2ccc(Cl)cc2)n1Cc1ccccc1	x	n	x	x
CC(C)N1C(=O)/C(=C\c2nc3ccccc3c(=O)[nH]2)c2ccccc21	n	n	n	x
